Measured values taken from ChEMBL document CHEMBL1124384, “Deaminoteicoplanin and its derivatives. Synthesis, antibacterial activity, and binding strength to Ac-D-Ala-D-Ala” (J Med Chem, 1989).
Converted amounts (≈) assume the structure as drawn.

Assays:
[1] = tested on: Streptococcus pyogenes; experiment: Minimal inhibitory concentration of compound against Streptococcus pyogenes C203; type: functional
In short: (§1)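 Streptococci were tested by 2-fold broth microdilution in Todd-Hewitt broth, with a final inoculum of about 10⁴ cfu/mL. After 18–24 h at 37 °C, MIC was read as the lowest concentration with no visible growth.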

[2] = tested on: Enterococcus faecalis; experiment: Minimal inhibitory concentration of compound against Streptococcus faecalis AACC7080; type: functional
In short: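 For S. faecalis, 2-fold dilution MIC in a microtiter system using Iso-sensitest broth and a final inoculum of about 10⁴ cfu/mL. Incubation was 18–24 h at 37 °C. The endpoint was the lowest concentration without visible growth.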

[3] = tested on: Staphylococcus aureus; experiment: Minimal inhibitory concentration of compound against Staphylococcus aureus Tour determined in iso-sensitest broth supplemented with 30% bovine serum and an inoculum of 10e4 cfu/mL
[4] = tested on: Staphylococcus aureus; experiment: Minimal inhibitory concentration of compound against Staphylococcus aureus Tour in an inoculum of 10e6 cfu/mL; type: functional
In short: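 Twofold microtiter broth dilution in Iso-sensitest broth, with the inoculum raised to 10⁶ cfu/mL. After 18–24 h at 37 °C, MIC was read as the lowest concentration giving no visible growth.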

[5] = tested on: Staphylococcus aureus; experiment: Minimal inhibitory concentration of compound against Staphylococcus aureus Tour; type: functional
In short: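 Broth MIC by 2-fold serial dilution in microtiter format, in Iso-sensitest broth, with a final inoculum of about 10⁴ cfu/mL. Plates were incubated 18–24 h at 37 °C. MIC was taken as the lowest concentration with no visible growth.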

[6] = tested on: Staphylococcus epidermidis; experiment: Minimal inhibitory concentration of compound against […] ATCC 12228; type: functional
[7] = tested on: Streptococcus pneumoniae; experiment: Minimal inhibitory concentration of compound against Streptococcus pneumoniae UC41; type: functional; in short: as §1
[8] = Association constant for compound at 31 degree C was determined; type: ADME
In short: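 UV difference spectroscopy at 31 °C. Antibiotic at 25 μM in 10% methanol/0.02 M sodium citrate buffer, pH 5, sat in sample and reference cells (4-cm path). Ac-D-Ala-D-Ala was added from a 4 mM stock to the sample cell, with buffer added to the reference. The absorbance change was read at 282–285 nm. K_A came from Scatchard plots, with antibiotic concentration set by UV at 279 nm.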

SMILES | MIC [1] | MIC [2] | MIC [3] | MIC [4] | MIC [5] | MIC [6] | MIC [7] | KA [8]
CC(=O)N[C@@H]1[C@H](O[C@@H]2c3ccc(c(Cl)c3)Oc3cc4cc(c3O)Oc3ccc(cc3Cl)C[C@H]3NC(=O)Cc5ccc(O)c(c5)Oc5cc(O)cc(c5)[C@H](NC3=O)C(=O)N[C@H]4C(=O)N[C@H]3C(=O)N[C@@H]2C(=O)N[C@H](C(=O)O)c2cc(O)cc(O)c2-c2cc3ccc2O)O[C@@H](CO)[C@@H](O)[C@@H]1O | 8 µg/mL (≈ 5.77 µM) | 8 µg/mL (≈ 5.77 µM) | 16 µg/mL (≈ 11.5 µM) | 2 µg/mL (≈ 1.44 µM) | 2 µg/mL (≈ 1.44 µM) | 1 µg/mL (≈ 0.721 µM) | 2 µg/mL (≈ 1.44 µM) | 
CN(C)CCCNC(=O)[C@H]1NC(=O)[C@H]2NC(=O)[C@H](NC(=O)[C@@H]3NC(=O)[C@H]4NC(=O)[C@@H](Cc5ccc(c(Cl)c5)Oc5cc3cc(c5O)Oc3ccc(cc3Cl)[C@H]2O)NC(=O)[C@H](N)c2ccc(O)c(c2)Oc2cc(O)cc4c2)c2ccc(O)c(c2)-c2c(O)cc(O)cc21 | 0.06 µg/mL (≈ 0.0468 µM) | 0.12 µg/mL (≈ 0.0935 µM) | 0.25 µg/mL (≈ 0.195 µM) | 0.12 µg/mL (≈ 0.0935 µM) | 0.06 µg/mL (≈ 0.0468 µM) | 0.016 µg/mL (≈ 0.0125 µM) | 0.06 µg/mL (≈ 0.0468 µM) | 
N[C@H]1C(=O)N[C@@H]2Cc3ccc(c(Cl)c3)Oc3cc4cc(c3O)Oc3ccc(cc3Cl)[C@@H](O)[C@@H]3NC(=O)[C@H](NC(=O)[C@@H]4NC(=O)[C@@H](NC2=O)c2cc(O)cc(c2)Oc2cc1ccc2O)c1ccc(O)c(c1)-c1c(O)cc(O)cc1[C@@H](C(=O)O)NC3=O [TEICOPLANIN AGLYCON] | 0.12 µg/mL (≈ 0.1 µM) | 0.12 µg/mL (≈ 0.1 µM) | 0.25 µg/mL (≈ 0.209 µM) | 0.12 µg/mL (≈ 0.1 µM) | 0.06 µg/mL (≈ 0.05 µM) | 0.016 µg/mL (≈ 0.0133 µM) | 0.12 µg/mL (≈ 0.1 µM) | 180000 M⁻¹
CC(=O)N[C@@H]1[C@H](O[C@@H]2c3ccc(c(Cl)c3)Oc3cc4cc(c3O)Oc3ccc(cc3Cl)C[C@H]3NC(=O)[C@H](N)c5ccc(O)c(c5)Oc5cc(O)cc(c5)[C@H](NC3=O)C(=O)N[C@H]4C(=O)N[C@H]3C(=O)N[C@@H]2C(=O)N[C@H](C(=O)O)c2cc(O)cc(O[C@H]4O[C@H](CO)[C@@H](O)[C@@H](O)[C@@H]4O)c2-c2cc3ccc2O)O[C@@H](CO)[C@@H](O)[C@@H]1O | 0.5 µg/mL (≈ 0.32 µM) | 2 µg/mL (≈ 1.28 µM) | 0.5 µg/mL (≈ 0.32 µM) | 0.5 µg/mL (≈ 0.32 µM) | 0.25 µg/mL (≈ 0.16 µM) | 0.25 µg/mL (≈ 0.16 µM) | 0.5 µg/mL (≈ 0.32 µM) | 
CN(C)CCCNC(=O)[C@H]1NC(=O)[C@H]2NC(=O)[C@H](NC(=O)[C@@H]3NC(=O)[C@H]4NC(=O)[C@@H](Cc5ccc(c(Cl)c5)Oc5cc3cc(c5O)Oc3ccc(cc3Cl)[C@H]2O)NC(=O)Cc2ccc(O)c(c2)Oc2cc(O)cc4c2)c2ccc(O)c(c2)-c2c(O)cc(O)cc21 | 0.12 µg/mL (≈ 0.0946 µM) | 0.12 µg/mL (≈ 0.0946 µM) | 4 µg/mL (≈ 3.15 µM) | 0.12 µg/mL (≈ 0.0946 µM) | 0.12 µg/mL (≈ 0.0946 µM) | 0.12 µg/mL (≈ 0.0946 µM) | 0.2 µg/mL (≈ 0.158 µM) | 
CCCCCCCCCC(=O)N[C@@H]1[C@H](Oc2c3cc4cc2Oc2ccc(cc2Cl)[C@@H](O[C@@H]2O[C@@H](CO)[C@@H](O)[C@H](O)[C@@H]2NC(C)=O)[C@@H]2NC(=O)[C@H](NC(=O)[C@@H]4NC(=O)[C@H]4NC(=O)[C@@H](Cc5ccc(c(Cl)c5)O3)NC(=O)Cc3ccc(O)c(c3)Oc3cc(O)cc4c3)c3ccc(O)c(c3)-c3c(O[C@H]4O[C@H](CO)[C@@H](O)[C@@H](O)[C@@H]4O)cc(O)cc3[C@@H](C(=O)N(C)C)NC2=O)O[C@@H](CO)[C@@H](O)[C@@H]1O | 0.12 µg/mL (≈ 0.0634 µM) | 0.25 µg/mL (≈ 0.132 µM) | 4 µg/mL (≈ 2.11 µM) | 1 µg/mL (≈ 0.529 µM) | 0.12 µg/mL (≈ 0.0634 µM) | 0.12 µg/mL (≈ 0.0634 µM) | 0.12 µg/mL (≈ 0.0634 µM) | 200000 M⁻¹
CC(=O)N[C@@H]1[C@H](O[C@@H]2c3ccc(c(Cl)c3)Oc3cc4cc(c3O)Oc3ccc(cc3Cl)C[C@H]3NC(=O)[C@H](N)c5ccc(O)c(c5)Oc5cc(O)cc(c5)[C@H](NC3=O)C(=O)N[C@H]4C(=O)N[C@H]3C(=O)N[C@@H]2C(=O)N[C@H](C(=O)O)c2cc(O)cc(O)c2-c2cc3ccc2O)O[C@@H](CO)[C@@H](O)[C@@H]1O | 0.5 µg/mL (≈ 0.357 µM) | 1 µg/mL (≈ 0.713 µM) | 0.5 µg/mL (≈ 0.357 µM) | 0.25 µg/mL (≈ 0.178 µM) | 0.5 µg/mL (≈ 0.357 µM) | 0.12 µg/mL (≈ 0.0856 µM) | 1 µg/mL (≈ 0.713 µM) | 
